In ChEMBL document CHEMBL1157378, “Role for cell density in antifungal drug resistance in Candida albicans biofilms” (2007):
Values after ≈ are worked out from the molar mass of the structure shown. Active and inactive are the calls of the source. No cut-off for these calls is given here.

How the values were obtained:
[1] = test system: Candida albicans; assay: Antimicrobial activity against Cdr1, Cdr2 and Mdr1 deficient Candida albicans DSY1050 dissociated biofilms at cell density of 10^3 cells/ml after 48 hrs by XTT assay; assay type: functional; settings: DSY1050, 48 h
How it was run: (§1)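 Polystyrene-well biofilms (48 h, 37°C) washed, then broken up in 100 µl RPMI by scraping and aspiration. Cells used undiluted (about 2 x 10^8 cells/ml equivalent) or adjusted by A600 against a hemacytometer-calibrated yeast standard curve. Drug exposure at 37°C for 48 h (caspofungin 24 h), then XTT/menadione read at 490 nm.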

[2] = test system: Candida albicans; assay: Antimicrobial activity against Candida albicans FH1 dissociated biofilms at cell density of 10^3 cells/ml after 48 hrs by XTT assay; assay type: functional; settings: FH1, 48 h; how it was run: as §1
[3] = test system: Candida albicans; assay: Antimicrobial activity against Candida albicans FH1 at planktonic cell density of 10^8 cells/ml after 48 hrs by XTT assay; assay type: functional; settings: FH1, 48 h
How it was run: (§2)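 YNB-grown yeast (50 mM glucose, room temperature, shaken, to ~2 x 10^8 cells/ml) washed into MOPS-buffered RPMI 1640 with L-glutamine and set to the stated density. Exposed to twofold serial drug dilutions (1,024 to 0.0313 µg/ml) at 37°C, 48 h (caspofungin 24 h), with drug-free controls. Read-out: XTT (0.5 g/liter) plus 1 µM menadione, formazan at 490 nm.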

[4] = test system: Candida albicans; assay: Antimicrobial activity against Candida albicans intact biofilms; assay type: functional
How it was run: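 Biofilm formed in polystyrene wells from 1 x 10^6 cells/ml, 48 h at 37°C in MOPS-buffered RPMI 1640, washed once. Intact biofilm exposed in the same well to twofold serial drug dilutions (1,024 to 0.0313 µg/ml) at 37°C for 48 h (caspofungin 24 h), with drug-free controls. Metabolic activity measured by XTT plus 1 µM menadione, absorbance at 490 nm.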

[5] = test system: Candida albicans; assay: Antimicrobial activity against Candida albicans SC5314 dissociated biofilms grown on silicone-elastomer coated latex surface at cell density of 10^3 cells/ml at 0.25 to 8 ug/ml by XTT assay; assay type: functional, organism-based
How it was run: (§3)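 1-cm discs of denture acrylic, PVC catheter or silicone elastomer-coated latex catheter, ethylene-oxide sterilised. Seeded with 1 ml of 1 x 10^6 cells/ml, adhesion 90 min at 37°C, washed, grown 48 h at 37°C in RPMI. Biofilm scraped off, set to 1 x 10^3 or 1 x 10^8 cells/ml, exposed to fluconazole, read by XTT at 490 nm.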

[6] = test system: Candida albicans; assay: Antimicrobial activity against Chk1 deficient Candida albicans CHK21 at planktonic cell density of 10^3 cells/ml after 48 hrs by XTT assay; assay type: functional; settings: CHK21, 48 h; how it was run: as §2
[7] = test system: Candida albicans; assay: Antimicrobial activity against Candida albicans GDH2346 dissociated biofilms at cell density of 10^3 cells/ml after 48 hrs by XTT assay; assay type: functional; settings: GDH2346, 48 h; how it was run: as §1
[8] = test system: Candida albicans; assay: Antimicrobial activity against fluconazole-resistant Candida albicans FH5 at planktonic cell density of 10^8 cells/ml after 48 hrs by XTT assay; assay type: functional; settings: FH5, 48 h; how it was run: as §2
[9] = test system: Candida albicans; assay: Antimicrobial activity against Cdr1, Cdr2 and Mdr1 deficient Candida albicans DSY1050 at planktonic cell density of 10^3 cells/ml after 48 hrs by XTT assay; assay type: functional; settings: DSY1050, 48 h; how it was run: as §2
[10] = test system: Candida albicans; assay: Antimicrobial activity against Candida albicans SC5314 dissociated biofilms grown on silicone-elastomer coated latex surface at cell density of 10^8 cells/ml at 0.25 to 8 ug/ml by XTT assay; assay type: functional, organism-based; how it was run: as §3
[11] = test system: Candida albicans; assay: Antimicrobial activity against Candida albicans SC5314 dissociated biofilms grown on polymethylmethacrylate surface at cell density of 10^3 cells/ml at 0.25 to 8 ug/ml by XTT assay; assay type: functional, organism-based; how it was run: as §3
[12] = test system: Candida albicans; assay: Inhibition of metabolic activity in Candida albicans SC5314 at 32 ug/ml; assay type: functional; parameters: scale not given: the % may be the effect or the level left
How it was run: (§4)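 SC5314 fluconazole susceptibility tested with or without FK506. Cell suspension, drug and FK506 volumes set to the final concentrations in 200 µl. Incubation at 37°C for 48 h, then metabolic activity by XTT/menadione at 490 nm.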

[13] = test system: Candida albicans; assay: Antimicrobial activity against fluconazole-resistant Candida albicans FH5 at planktonic cell density of 10^3 cells/ml after 48 hrs by XTT assay; assay type: functional; settings: FH5, 48 h; how it was run: as §2
[14] = test system: Candida albicans; assay: Antimicrobial activity against Candida albicans GDH2346 dissociated biofilms at cell density of 10^8 cells/ml after 48 hrs by XTT assay; assay type: functional; settings: GDH2346, 48 h; how it was run: as §1
[15] = test system: Candida albicans; assay: Antimicrobial activity against fluconazole-resistant Candida albicans FH5 dissociated biofilms at cell density of 10^3 cells/ml after 48 hrs by XTT assay; assay type: functional; settings: FH5, 48 h; how it was run: as §1
[16] = test system: Candida albicans; assay: Antimicrobial activity against Candida albicans disaggregated biofilms; assay type: functional
How it was run: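 Biofilm grown 48 h at 37°C in RPMI (MOPS-buffered) on polystyrene wells from 1 x 10^6 cells/ml, washed, then dissociated by scraping/aspiration in 100 µl. Used undiluted (about 2 x 10^8 cells/ml) or diluted to about 2 x 10^3 cells/ml. Twofold drug dilutions (1,024 to 0.0313 µg/ml) for 48 h at 37°C (caspofungin 24 h). Read-out is XTT/menadione reduction at 490 nm.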

[17] = test system: Candida albicans; assay: Antimicrobial activity against Candida albicans SC5314 dissociated biofilms grown on polymethylmethacrylate surface at cell density of 10^8 cells/ml at 0.25 to 8 ug/ml by XTT assay; assay type: functional, organism-based; how it was run: as §3
[18] = test system: Candida albicans; assay: Antimicrobial activity against Candida albicans SC5314 at planktonic cell density of 10^8 cells/ml after 48 hrs by XTT assay; assay type: functional; settings: SC5314, 48 h; how it was run: as §2
[19] = test system: Candida albicans; assay: Antimicrobial activity against Candida albicans FH1 intact biofilms after 48 hrs by XTT assay; assay type: functional; settings: FH1, 48 h
How it was run: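 Biofilm seeded at 1 x 10^6 cells/ml in RPMI in polystyrene microtiter wells and grown 48 h at 37°C in a moist chamber. Washed once and drug added to the same well (twofold dilutions, 1,024 to 0.0313 µg/ml) for 48 h at 37°C (caspofungin 24 h). Read-out: XTT/menadione reduction at 490 nm.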

[20] = test system: Candida albicans; assay: Inhibition of metabolic activity in Candida albicans SC5314 at 32 ug/ml in presence of 2 ug/ml calcineurin pathway inhibitor FK506; assay type: functional; parameters: scale not given: the % may be the effect or the level left; how it was run: as §4
[21] = test system: Candida albicans; assay: Antimicrobial activity against Candida albicans SC5314 dissociated biofilms at cell density of 10^8 cells/ml after 48 hrs by XTT assay; assay type: functional; settings: SC5314, 48 h; how it was run: as §1
[22] = test system: Candida albicans; assay: Antimicrobial activity against Chk1 deficient Candida albicans CHK21 dissociated biofilms at cell density of 10^8 cells/ml after 48 hrs by XTT assay; assay type: functional; settings: CHK21, 48 h; how it was run: as §1
[23] = test system: Candida albicans; assay: Antimicrobial activity against Chk1 deficient Candida albicans CHK21 dissociated biofilms at cell density of 10^3 cells/ml after 48 hrs by XTT assay; assay type: functional; settings: CHK21, 48 h; how it was run: as §1
[24] = test system: Candida albicans; assay: Antimicrobial activity against Chk1 deficient Candida albicans CHK21 at planktonic cell density of 10^8 cells/ml after 48 hrs by XTT assay; assay type: functional; settings: CHK21, 48 h; how it was run: as §2
[25] = test system: Candida albicans; assay: Antimicrobial activity against Candida albicans SC5314 at 512 ug/ml at planktonic cell density of 5 x 10^7 cells/ml after 48 hrs by XTT assay; assay type: functional; settings: SC5314, 48 h
[26] = test system: Candida albicans; assay: Antimicrobial activity against Candida albicans SC5314 at planktonic cell density of 10^3 cells/ml after 48 hrs by XTT assay; assay type: functional; settings: SC5314, 48 h; how it was run: as §2

Q: How did the MIC80 [1] turn out when `OC(Cn1cncn1)(Cn1cncn1)c1ccc(F)cc1F` [FLUCONAZOLE] was run?
A: 0.125 µg/mL (≈ 0.408 µM)

Q: And the MIC80 [2]?
A: 2 µg/mL (≈ 6.53 µM)

Q: And the MIC80 [3]?
A: > 512 µg/mL

Q: And the MIC [4]?
A: > 1020 µg/mL

Q: And the Activity [5]?
A: Active

Q: What about the MIC80 [6] of the same molecule?
A: 0.125 µg/mL (≈ 0.408 µM)

Q: What about the MIC80 [7] of the same molecule?
A: 0.25 µg/mL (≈ 0.816 µM)

Q: And the MIC80 [8]?
A: > 512 µg/mL

Q: What about the MIC80 [9] of the same molecule?
A: 0.25 µg/mL (≈ 0.816 µM)

Q: What about the Activity [10] of the same molecule?
A: inactive

Q: What about the Activity [11] of the same molecule?
A: Active

Q: And the Activity [12]?
A: 15%

Q: What about the MIC80 [13] of the same molecule?
A: 64 µg/mL (≈ 209 µM)

Q: And the MIC80 [14]?
A: > 64 µg/mL

Q: What about the MIC80 [15] of the same molecule?
A: 64 µg/mL (≈ 209 µM)

Q: What about the MIC [16] of the same molecule?
A: 256 µg/mL (≈ 836 µM)

Q: And the Activity [17]?
A: inactive

Q: What about the MIC80 [18] of the same molecule?
A: > 256 µg/mL

Q: And the MIC80 [19]?
A: > 512 µg/mL

Q: What about the Activity [20] of the same molecule?
A: 17%

Q: And the MIC80 [21]?
A: > 256 µg/mL

Q: What about the MIC80 [22] of the same molecule?
A: > 64 µg/mL

Q: And the MIC80 [23]?
A: 0.125 µg/mL (≈ 0.408 µM)

Q: And the MIC80 [24]?
A: > 64 µg/mL

Q: What about the inhibition at 512 µg/mL [25] of the same molecule?
A: 40%

Q: And the MIC80 [26]?
A: 0.5 µg/mL (≈ 1.63 µM)
